Results as given in ChEMBL document CHEMBL1926577, “Novel 1,3,4-heterodiazole analogues: synthesis and in-vitro antitumor activity” (2012).

Assays:
Format in all cases: functional
HL-60(TB) = assay: Growth inhibition of human HL-60(TB) cells at 10 uM after 48 hrs by coulter counter method; conditions: HL-60, 48 h, read-out: GI
In short: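 Single-dose screen on the NCI 60-line panel (leukemia subpanel). Compound is dissolved in DMSO and diluted in PBS, with final DMSO below 1%. Duplicate wells hold 6 × 10⁴ cells/ml at 37 °C, 5% CO₂, for 48 h. Cells are counted by Coulter counter after 10-fold saline dilution. Read-out is percent growth versus PBS/DMSO controls, expressed as % growth inhibition.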

NCI/ADR-RES = assay: Growth inhibition of human NCI/ADR-RES cells at 10 uM after 48 hrs by coulter counter method; conditions: read-out: GI
In short: (§1)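 NCI 60-cell-line panel, single dose. Compound dissolved first in DMSO, then diluted in phosphate-buffered saline so that every final dilution held under 1% DMSO. Duplicate wells received cells at 6 × 10⁴ cells/ml. Controls held PBS/DMSO at the same dilution. Plates were incubated 48 h at 37 °C under 5% CO₂. Cells were then diluted 10-fold in saline and counted on a Coulter counter, with counts corrected for the dilution. Results are given as percent growth inhibition.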

BT-549 = assay: Growth inhibition of human BT549 cells at 10 uM after 48 hrs by coulter counter method; conditions: BT-549, 48 h, read-out: GI; in short: as §1
SN12C = assay: Growth inhibition of human SN12C cells at 10 uM after 48 hrs by coulter counter method; conditions: read-out: GI; in short: as §1
UO-31 = assay: Growth inhibition of human UO31 cells at 10 uM after 48 hrs by coulter counter method; conditions: UO-31, 48 h, read-out: GI; in short: as §1
UACC-257 = assay: Growth inhibition of human UACC257 cells at 10 uM after 48 hrs by coulter counter method; conditions: UACC-257, 48 h, read-out: GI; in short: as §1
786-0 = assay: Growth inhibition of human 786-0 cells at 10 uM after 48 hrs by coulter counter method; conditions: 786-0, 48 h, read-out: GI; in short: as §1
M14 = assay: Growth inhibition of human M14 cells at 10 uM after 48 hrs by coulter counter method; conditions: M14, 48 h, read-out: GI; in short: as §1
UACC-62 = assay: Growth inhibition of human UACC62 cells at 10 uM after 48 hrs by coulter counter method; conditions: UACC-62, 48 h, read-out: GI; in short: as §1
SK-MEL-5 = assay: Growth inhibition of human SK-MEL-5 cells at 10 uM after 48 hrs by coulter counter method; conditions: SK-MEL-5, 48 h, read-out: GI; in short: as §1
A549 = assay: Growth inhibition of human A549 cells at 10 uM after 48 hrs by coulter counter method; conditions: A549, 48 h, read-out: GI; in short: as §1
SK-MEL-28 = assay: Growth inhibition of human SK-MEL-28 cells at 10 uM after 48 hrs by coulter counter method; conditions: SK-MEL-28, 48 h, read-out: GI; in short: as §1
HCT-116 = assay: Growth inhibition of human HCT116 cells at 10 uM after 48 hrs by coulter counter method; conditions: HCT-116, 48 h, read-out: GI; in short: as §1
K562 = assay: Growth inhibition of human K562 cells at 10 uM after 48 hrs by coulter counter method; conditions: K562, 48 h, read-out: GI; in short: as §1
HT-29 = assay: Growth inhibition of human HT-29 cells at 10 uM after 48 hrs by coulter counter method; conditions: HT-29, 48 h, read-out: GI; in short: as §1
U-251 = assay: Growth inhibition of human U251 cells at 10 uM after 48 hrs by coulter counter method; conditions: U-251, 48 h, read-out: GI; in short: as §1
LOX IMVI = assay: Growth inhibition of human LOXIMVI cells at 10 uM after 48 hrs by coulter counter method; conditions: read-out: GI; in short: as §1
RPMI-8226 = assay: Growth inhibition of human RPMI8226 cells at 10 uM after 48 hrs by coulter counter method; conditions: RPMI-8226, 48 h, read-out: GI; in short: as §1
NCI-H522 = assay: Growth inhibition of human NCI-H522 cells at 10 uM after 48 hrs by coulter counter method; conditions: NCI-H522, 48 h, read-out: GI; in short: as §1
ACHN = assay: Growth inhibition of human ACHN cells at 10 uM after 48 hrs by coulter counter method; conditions: read-out: GI; in short: as §1
SF-268 = assay: Growth inhibition of human SF268 cells at 10 uM after 48 hrs by coulter counter method; conditions: SF-268, 48 h, read-out: GI; in short: as §1
MDA-MB-468 = assay: Growth inhibition of human MDA-MB-468 cells at 10 uM after 48 hrs by coulter counter method; conditions: MDA-MB-468, 48 h, read-out: GI; in short: as §1
OVCAR-8 = assay: Growth inhibition of human OVCAR8 cells at 10 uM after 48 hrs by coulter counter method; conditions: OVCAR-8, 48 h, read-out: GI; in short: as §1
A498 = assay: Growth inhibition of human A498 cells at 10 uM after 48 hrs by coulter counter method; conditions: A498, 48 h, read-out: GI; in short: as §1
NCI-H23 = assay: Growth inhibition of human NCI-H23 cells at 10 uM after 48 hrs by coulter counter method; conditions: NCI-H23, 48 h, read-out: GI; in short: as §1
SNB-19 = assay: Growth inhibition of human SNB19 cells at 10 uM after 48 hrs by coulter counter method; conditions: SNB-19, 48 h, read-out: GI; in short: as §1
T47D = assay: Growth inhibition of human T47D cells at 10 uM after 48 hrs by coulter counter method; conditions: read-out: GI; in short: as §1
SK-MEL-2 = assay: Growth inhibition of human SK-MEL-2 cells at 10 uM after 48 hrs by coulter counter method; conditions: SK-MEL-2, 48 h, read-out: GI; in short: as §1
CCRF-CEM = assay: Growth inhibition of human CCRF-CEM cells at 10 uM after 48 hrs by coulter counter method; conditions: read-out: GI; in short: as §1
PC-3 = assay: Growth inhibition of human PC3 cells at 10 uM after 48 hrs by coulter counter method; conditions: PC-3, 48 h, read-out: GI; in short: as §1
MCF7 = assay: Growth inhibition of human MCF7 cells at 10 uM after 48 hrs by coulter counter method; conditions: MCF7, 48 h, read-out: GI; in short: as §1
KM12 = assay: Growth inhibition of human KM12 cells at 10 uM after 48 hrs by coulter counter method; conditions: KM12, 48 h, read-out: GI; in short: as §1
MOLT-4 = assay: Growth inhibition of human MOLT4 cells at 10 uM after 48 hrs by coulter counter method; conditions: MOLT-4, 48 h, read-out: GI; in short: as §1
MDA-MB-435 = assay: Growth inhibition of human MDA-MB-435 cells at 10 uM after 48 hrs by coulter counter method; conditions: MDA-MB-435, 48 h, read-out: GI; in short: as §1
NCI-H226 = assay: Growth inhibition of human NCI-H226 cells at 10 uM after 48 hrs by coulter counter method; conditions: NCI-H226, 48 h, read-out: GI; in short: as §1
Malme-3M = assay: Growth inhibition of human MALME-3M cells at 10 uM after 48 hrs by coulter counter method; conditions: read-out: GI; in short: as §1
HCT-15 = assay: Growth inhibition of human HCT15 cells at 10 uM after 48 hrs by coulter counter method; conditions: HCT-15, 48 h, read-out: GI; in short: as §1
NCI-H322M = assay: Growth inhibition of human NCI-H322M cells at 10 uM after 48 hrs by coulter counter method; conditions: read-out: GI; in short: as §1
SNB-75 = assay: Growth inhibition of human SNB75 cells at 10 uM after 48 hrs by coulter counter method; conditions: SNB-75, 48 h, read-out: GI; in short: as §1
IGROV-1 = assay: Growth inhibition of human IGROV1 cells at 10 uM after 48 hrs by coulter counter method; conditions: IGROV-1, 48 h, read-out: GI; in short: as §1
EKVX = assay: Growth inhibition of human EKVX cells at 10 uM after 48 hrs by coulter counter method; conditions: read-out: GI; in short: as §1
SF-295 = assay: Growth inhibition of human SF295 cells at 10 uM after 48 hrs by coulter counter method; conditions: SF-295, 48 h, read-out: GI; in short: as §1
TK-10 = assay: Growth inhibition of human TK10 cells at 10 uM after 48 hrs by coulter counter method; conditions: TK-10, 48 h, read-out: GI; in short: as §1
SR = assay: Growth inhibition of human SR cells at 10 uM after 48 hrs by coulter counter method; conditions: read-out: GI; in short: as §1
CAKI-1 = assay: Growth inhibition of human Caki1 cells at 10 uM after 48 hrs by coulter counter method; conditions: CAKI-1, 48 h, read-out: GI; in short: as §1

`O=C1CN2N=C(c3ccc(Cl)cc3)OC2=N1` gave an inhibition of growth at 10 µM (HL-60(TB)) of less than 10%, an inhibition of growth at 10 µM (NCI/ADR-RES) of less than 10% and an inhibition of growth at 10 µM (BT-549) of less than 10%. For the same compound, the inhibition of growth at 10 µM (SN12C) was less than 10%, the inhibition of growth at 10 µM (UO-31) was 26.8% and the inhibition of growth at 10 µM (UACC-257) was less than 10%. The inhibition of growth at 10 µM (786-0) was less than 10%, the inhibition of growth at 10 µM (M14) was less than 10% and the inhibition of growth at 10 µM (UACC-62) was less than 10%. For the same compound, the inhibition of growth at 10 µM (SK-MEL-5) was less than 10%, the inhibition of growth at 10 µM (A549) was less than 10% and the inhibition of growth at 10 µM (SK-MEL-28) was less than 10%. The inhibition of growth at 10 µM (HCT-116) was less than 10%, the inhibition of growth at 10 µM (K562) was 17.2% and the inhibition of growth at 10 µM (HT-29) was less than 10%. The inhibition of growth at 10 µM (U-251) was less than 10%, the inhibition of growth at 10 µM (LOX IMVI) was less than 10% and the inhibition of growth at 10 µM (RPMI-8226) was less than 10%. For the same compound, the inhibition of growth at 10 µM (NCI-H522) was 18.9%, the inhibition of growth at 10 µM (ACHN) was less than 10% and the inhibition of growth at 10 µM (SF-268) was less than 10%. It also gave an inhibition of growth at 10 µM (MDA-MB-468) of less than 10%, an inhibition of growth at 10 µM (OVCAR-8) of less than 10% and an inhibition of growth at 10 µM (A498) of less than 10%. The inhibition of growth at 10 µM (NCI-H23) was less than 10%, the inhibition of growth at 10 µM (SNB-19) was less than 10% and the inhibition of growth at 10 µM (T47D) was less than 10%. The inhibition of growth at 10 µM (SK-MEL-2) was less than 10%, the inhibition of growth at 10 µM (CCRF-CEM) was less than 10% and the inhibition of growth at 10 µM (PC-3) was less than 10%. For the same compound, the inhibition of growth at 10 µM (MCF7) was less than 10%, the inhibition of growth at 10 µM (KM12) was less than 10% and the inhibition of growth at 10 µM (MOLT-4) was less than 10%. The inhibition of growth at 10 µM (MDA-MB-435) was less than 10%, the inhibition of growth at 10 µM (NCI-H226) was less than 10% and the inhibition of growth at 10 µM (Malme-3M) was less than 10%. It also gave an inhibition of growth at 10 µM (HCT-15) of less than 10%, an inhibition of growth at 10 µM (NCI-H322M) of less than 10% and an inhibition of growth at 10 µM (SNB-75) of less than 10%. For the same compound, the inhibition of growth at 10 µM (IGROV-1) was less than 10%, the inhibition of growth at 10 µM (EKVX) was less than 10% and the inhibition of growth at 10 µM (SF-295) was less than 10%. The inhibition of growth at 10 µM (TK-10) was less than 10%, the inhibition of growth at 10 µM (SR) was less than 10% and the inhibition of growth at 10 µM (CAKI-1) was less than 10%.
